Results: publication PMC5888399 (The FASEB Journal, 2017)
Like-named read-outs stand apart in the source and are kept apart here. Marks after values point to notes of the source that are not given here.

Experiments:
young mdx mice = details: short term (2 wk) treatment; cited from earlier work
exercised mdx mice [1] = assay: Hindlimb grip strength; assay type: in vivo, mouse; details: 12 wk, AGA
Summary of the method: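 In the 12-wk phase 2 study at AGA, treadmill-exercised mice had hindlimb grip force measured weekly with a grip strength meter, at least 48 h after the last treadmill session. Dosing was via drinking water at 10 or 50 mg/kg per day, with spring water as vehicle.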

DIA muscle of mdx mice = assay type: in vivo, mouse
EDL muscle of mdx mice = assay type: in vivo, mouse; details: for % change EDL twitch force: vs mdx vehicle
exercised mdx mice [2] = assay: Forelimb grip strength; assay type: in vivo, mouse; details: for Percentage change in normalized forelimb grip strength: vs mdx vehicle
Summary of the method: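 Mice were treadmill-exercised to unmask the phenotype. Forelimb grip force was measured weekly with a grip strength meter, at least 48 h after the last treadmill session: at UNIBA in phase 1 (4 wk), and at UNIBA and AGA in phase 2 (12 wk). Values were normalized to body weight. Outputs were percentage change vs WT or mdx vehicle and recovery score relative to the WT–mdx difference.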

creatine kinase (CK) = assay: CK serum levels; assay type: in vivo, mouse
Summary of the method: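 Serum was taken from blood drawn by cardiac puncture. CK was measured spectrophotometrically with a diagnostic kit. Mice received drinking-water dosing of 10 or 50 mg/kg per day, with spring water as vehicle.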

[3] = test system: FDB muscle fibers of mdx mice; assay: Fura-2 microfluorescence, resting cytosolic Ca2+ in isolated FDB myofibers; assay type: in vivo, mouse; details: 4 wk
Summary of the method: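 FDB muscles were dissected after 4 wk of drinking-water dosing. Myofibers were isolated enzymatically in Ringer's with 0.8–1 mg/ml collagenase type XI-S for 45 min at 37°C, under constant agitation and O2 flux. Resting cytosolic Ca2+ was then measured by fura-2 microfluorescence (UNIBA).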

Oral bioavailability = assay type: in vivo; details: data not shown
[4] = test system: PKA-phosphorylated RyR channels in SR vesicles from either cardiac or skeletal muscles; assay: Calstabin rebinding to RyR channels in SR vesicles; assay type: binding; details: data not shown
[5] = test system: RyR1, FKB1α, UTRN, MIOG, FSTN, BNIP3, TGF-β, CYBB; assay: Real-time PCR gene expression in GC muscle; assay type: in vivo, mouse
Summary of the method: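 Total RNA was extracted from gastrocnemius (UNIBA) and reverse-transcribed at 25°C for 10 min, 42°C for 50 min and 70°C for 15 min. TaqMan real-time PCR used 8 ng cDNA per reaction, singleplex, in triplicate. Targets were RyR1, FKBP1α, utrophin, myogenin, follistatin, BNIP3, TGF-β and CYBB, normalized to GAPDH.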

mdx EDL muscle fibers = assay type: in vivo, mouse; details: 4 wk
[6] = test system: DIA and GC muscles of mdx mice; assay: Histologic evaluation; assay type: in vivo, mouse; details: for Change in % damaged, total damaged gastrocnemius (%) / CNFs in DIA / Change in % damaged, total damaged DIA (%): 12 wk; for Change in % damaged, total damaged gastrocnemius (%) / Change in % damaged, total damaged DIA (%): vs mdx vehicle; for CNFs in DIA: vehicle 72.3 ± 1.6
Summary of the method: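 Diaphragm and left gastrocnemius were frozen in isopentane cooled in N2 (AGA) or paraffin-fixed (UNIBA). Sections of 6–10 μm were H&E-stained. Scored items: inflammation, degeneration, regeneration, centronucleated and normal fibers, and total damaged area. Five random images were taken per section, with blinded analysis on at least 6 animals per group.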

[7] = Body weight, organ and muscle mass; assay type: in vivo, mouse
Summary of the method: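 mdx and WT mice given test compound in spring water (vehicle) ad libitum, targeting 10 or 50 mg/kg per day. Dose was calculated from weekly water volume per cage divided by animals and normalized to mean body weight. Body weight was tracked over 4 or 12 wk of treatment. Data are means ± sem. WT vs mdx vehicle was compared by unpaired t test; doses vs mdx vehicle by 1-way ANOVA with Dunnett's test.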

Ca2+-dependent calpains = assay: Calpain activity in DIA muscle lysates; assay type: in vivo, mouse; details: treated groups, 4 wk, not significant
[8] = S48168 plasma and GC muscle levels; assay type: in vivo, mouse; details: for Skeletal muscle (GC) concentration (mean) / Plasma concentration (mean): AGA; for Plasma concentration (mean): 20–30 min after drinking water withdrawn; for concentration at 2 h: mdx, mouse, oral, UNIBA
Summary of the method: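 Drug levels in plasma and gastrocnemius were measured by LC-MS/MS (ESI+, PFP column) after protein precipitation on phospholipid-removal plates, with a stable-isotope-labelled internal standard. In phase 2, blood was collected 20–30 min (AGA) or 2 h (UNIBA) after drinking water was withdrawn, following 12 wk of dosing at 10 or 50 mg/kg per day.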

[9] = 50 mg/kg per day, 4 wk, not significant

COc1ccc2c(c1)CN(C)CCS2 [S107]
Muscle function in young mdx mice (young mdx mice): improved muscle function

COc1ccc2c(c1)CN(Cc1ccc(C(=O)O)cc1)CCS2 [S48168/ARM210]
Normalized hindlimb grip strength (exercised mdx mice [1]; 50 mg/kg per day): statistically significant ameliorative effect | Absolute hindlimb grip strength vs mdx vehicle (exercised mdx mice [1]; treatment groups): no differences | % change DIA twitch force (DIA muscle of mdx mice; 10 mg/kg per day, 12 wk, UNIBA, vs mdx vehicle): +2% | DIA specific tetanic force vs mdx vehicle (DIA muscle of mdx mice; 50 mg/kg per day, 4 wk): significantly higher | DIA force–frequency relationship vs mdx vehicle (DIA muscle of mdx mice; 50 mg/kg per day, 4 wk, 120 and 140 Hz): significantly higher values | DIA fatigue and recovery from fatigue (DIA muscle of mdx mice; any dose level, 4 wk): no effect | % change EDL twitch force (EDL muscle of mdx mice; 10 mg/kg per day, 12 wk, AGA): −2% | % change EDL twitch force (EDL muscle of mdx mice; 10 mg/kg per day, 12 wk, UNIBA): −1% | % change EDL twitch force (EDL muscle of mdx mice; 50 mg/kg per day, 12 wk, AGA): +6% | EDL stiffness (EDL muscle of mdx mice; 50 mg/kg per day, 12 wk, UNIBA): slight but not significant amelioration | EDL fatigue-related decline in force and recovery from fatigue vs mdx vehicle (EDL muscle of mdx mice; 12 wk, data not shown): no differences | EDL muscle-contraction kinetics (time to peak, half relaxation time) (EDL muscle of mdx mice; 12 wk, data not shown): no effect | EDL muscle force (twitch and specific tetanic) (EDL muscle of mdx mice; both doses, 4 wk): no effect | Force decrease in EDL muscle from eccentric contraction (EDL muscle of mdx mice; either dose, 12 wk, UNIBA): No protective effect | Normalized forelimb grip strength vs mdx vehicle (exercised mdx mice [2]; 10 mg/kg per day, 12 wk, AGA): no statistically significant effect | Recovery score, normalized forelimb force (exercised mdx mice [2]; 10 mg/kg, week 12, UNIBA): 35% | Normalized forelimb force (exercised mdx mice [2]; 10 mg/kg, week 12, UNIBA, vehicle 4.06 ± 0.20): 5 ± 0.23 KGF/kg | Percentage change in normalized forelimb grip strength (exercised mdx mice [2]; 10 mg/kg/d, 12 wk, AGA): +3% | Normalized forelimb grip strength (exercised mdx mice [2]; 50 mg/kg per day, 12 wk, AGA, vehicle 3.62 ± 0.14): 3.99 ± 0.15 KGF/kg | Recovery score, absolute forelimb strength (exercised mdx mice [2]; 50 mg/kg per day, W4, phase 1 UNIBA): 70% | Recovery score, normalized forelimb force (exercised mdx mice [2]; 50 mg/kg, week 12, UNIBA): 12% | Percentage change in normalized forelimb grip strength (exercised mdx mice [2]; 50 mg/kg/d, 12 wk, AGA): +10** % | Percentage change in normalized forelimb grip strength (exercised mdx mice [2]; 50 mg/kg/d, 12 wk, UNIBA): +8% | CK level (creatine kinase (CK); 12 wk, UNIBA and AGA): no significant changes | Serum level of CK vs mdx vehicle (creatine kinase (CK); either dosage, 4 wk): No significant change | Level of cytosolic Ca2+ vs mdx vehicle ([3]; 10 mg/kg per day): no difference | Reduction in cytosolic Ca2+ vs mdx vehicle myofibers ([3]; 50 mg/kg per day): 25% | Oral bioavailability (Oral bioavailability): good oral bioavailability | Calstabin binding to PKA-phosphorylated RyR channels [4]: effectively re-establish calstabin binding | BNIP3 gene expression level vs mdx vehicle ([5]; 50 mg/kg per day, 4 wk): trend toward an increase | Gene expression of RyR1 compared with WT mice ([5]; 50 mg/kg per day, 4 wk): significant increase | Expression of RyR1, FKB1α, UTRN, MIOG, FSTN, TGF-β, or CYBB vs mdx vehicle ([5]; 10 or 50 mg/kg per day, 4 wk): No significant changes | Expression level of RyR1, calstabin, or BNIP3 ([5]; any dose, 12 wk): No significant changes | Mechanical threshold: potential for fiber contraction, rheobase voltage (mdx EDL muscle fibers; 50 mg/kg per day, all durations of depolarizing pulses): significant shift in the potential for fiber contraction toward WT values | Mechanical threshold: rheobase voltage (mdx EDL muscle fibers; printed 50 mg/kg per day): slight but nonsignificant effect | Change in % damaged, total damaged gastrocnemius (%) ([6]; 10 mg/kg per day, AGA): 1% | CNFs in DIA ([6]; 10 mg/kg, UNIBA): 62.4 ± 2.9% | Percentage of regenerating area in GC ([6]; 50 mg/kg per day, 4 wk): significant increases | Percentage of regeneration in DIA [6, 9]: increase in the percentage of regeneration | Percentage of total damage in DIA [6, 9]: reduction in the percentage of total damage | Percentage of total damage in GC ([6]; 50 mg/kg per day, 4 wk, significant): decreases | Change in % damaged, total damaged DIA (%) ([6]; 50 mg/kg per day, AGA): −10* % | Change in % damaged, total damaged gastrocnemius (%) ([6]; 50 mg/kg per day, AGA): 5% | Change in % damaged, total damaged DIA (%) ([6]; 50 mg/kg per day, UNIBA): −19% | CNFs in DIA ([6]; 50 mg/kg, UNIBA): 53.3 ± 2.5% | Number of CNF vs normal fibers in DIA or GC ([6]; either dose, 4 wk): No marked differences | Heart mass normalized to body weight vs mdx vehicle ([7]; 10 mg/kg per day, 4 wk): lower normalized mean value | Quadriceps mass, absolute and normalized ([7]; 10 mg/kg per day, 12 wk, UNIBA): significant increase | Liver mass normalized to body weight ([7]; 50 mg/kg per day, 12 wk, UNIBA, n = 8): 56.39 ± 2.61 g/g × 1000 | Mass of various skeletal muscles ([7]; 4 wk): no drug effect | Body weight vs mdx vehicle ([7]; 10 or 50 mg/kg per day, 4 wk, phase 1): no changes in body weight | Body weight vs mdx vehicle ([7]; 12 wk, UNIBA and AGA, any time point): no changes in body weight | Calpain activity in DIA (Ca2+-dependent calpains): trend toward a reduction | Skeletal muscle (GC) concentration (mean) ([8]; 10 mg/kg, 12 wk treatment): 0.552 µg/g | Plasma concentration (mean) ([8]; 10 mg/kg, 12 wk treatment): 6125 ng/mL | Skeletal muscle (GC) concentration (mean) ([8]; 50 mg/kg, 12 wk treatment): 1.716 µg/g | Plasma concentration (mean) ([8]; 50 mg/kg, 12 wk treatment): 18775 ng/mL | concentration at 2 h ([8]; gastrocnemius (GC) skeletal muscle, 10 mg/kg, Skeletal muscle (GC) concentration (mean), 4 wk treatment): 151 ng/g | concentration at 2 h ([8]; gastrocnemius (GC) skeletal muscle, 10 mg/kg, Skeletal muscle (GC) concentration (mean), 12 wk treatment): 123 ng/g | concentration at 2 h ([8]; gastrocnemius (GC) skeletal muscle, 50 mg/kg, Skeletal muscle (GC) concentration (mean), 4 wk treatment): 512 ng/g | concentration at 2 h ([8]; gastrocnemius (GC) skeletal muscle, 50 mg/kg, Skeletal muscle (GC) concentration (mean), 12 wk treatment): 1160 ng/g | concentration at 2 h ([8]; plasma, 10 mg/kg, Plasma concentration (mean), 10 mg/kg, 4 wk treatment, about 2 h after drinking water withdrawn): 881 ng/mL | concentration at 2 h ([8]; plasma, 50 mg/kg, Plasma concentration (mean), 50 mg/kg, 4 wk treatment, about 2 h after drinking water withdrawn): 3020 ng/mL
